ChEMBL document CHEMBL5674875, “RUNX2 expression in thyroid and breast cancer requires the cooperation of three non-redundant enhancers under the control of BRD4 and c-JUN” (Nucleic Acids Res, 2017)
Active and inactive are the calls of the source. The rule behind the calls is not given here.

Key:
TPC1 [1] = assay: Inhibition of c-MYC expression in human TPC1 cells at 0.25 to 1 uM after 6 to 24 hrs by qRT-PCR analysis; type: functional, cell-based; conditions: dose 0.25-1 µM, time 6-24 hrs
In short: (§1)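 Cells in DMEM/10% FBS were treated with the indicated compound concentrations or DMSO mock. Total RNA was purified and reverse-transcribed, and transcript levels were measured by EvaGreen-based qRT-PCR.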

MDA-MB-231 [2] = assay: Inhibition of c-MYC expression in human MDA-MB-231 cells at 0.25 to 1 uM after 6 to 24 hrs by qRT-PCR analysis; type: functional, cell-based; conditions: dose 0.25-1 µM, time 6-24 hrs; in short: as §1
MCF7 [3] = assay: Inhibition of c-MYC expression in human MCF7 cells at 0.25 to 1 uM after 6 to 24 hrs by qRT-PCR analysis; type: functional, cell-based; conditions: dose 0.25-1 µM, time 6-24 hrs; in short: as §1
[4] = molecular target: Mediator of RNA polymerase II transcription subunit 1 (Homo sapiens) (UniProt Q15648); assay: Inhibition of MED1 in human TPC1 cells assessed as reduction of […] binding to all active RUNX2 regulatory elements (ENH11,ENH13) at 1 uM by ChIP analysis; type: cell-based
In short: (§2)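 Cells were treated with 1 μM compound or DMSO mock, 24 h unless otherwise specified. ChIP used anti-MED1 antibody at the RUNX2 P2 promoter and active enhancer regions. An unrelated region upstream of P2 served as negative control. Enrichment is expressed as percentage of input.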

[5] = molecular target: Mediator of RNA polymerase II transcription subunit 1 (Homo sapiens) (UniProt Q15648); assay: Partial inhibition of MED1 in human MCF7 cells assessed as partial reduction of […] binding to all active RUNX2 regulatory elements (ENH3,ENH13) at 1 uM by ChIP analysis; type: cell-based; in short: as §2
MDA-MB-231 [6] = assay: Anti-proliferative activity against human MDA-MB-231 cells assessed as reduction in cell proliferation incubated for 72 hrs; type: functional, cell-based; conditions: MDA-MB-231, 72 h
In short: (§3)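 Cells grown in DMEM with 10% fetal bovine serum at 37°C/5% CO2, then exposed to a series of compound concentrations or DMSO mock. Proliferation curves were recorded for each line.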

BCPAP [7] = assay: Anti-proliferative activity against human BCPAP cells assessed as reduction in cell proliferation incubated for 72 hrs; type: functional, cell-based; in short: as §3
[8] = molecular target: Mediator of RNA polymerase II transcription subunit 1 (Homo sapiens) (UniProt Q15648); assay: Inhibition of MED1 in human BCPAP cells assessed as reduction of […] binding to all active RUNX2 regulatory elements (ENH11) at 1 uM by ChIP analysis; type: cell-based; in short: as §2
BCPAP [9] = assay: Inhibition of c-MYC expression in human BCPAP cells at 0.25 to 1 uM after 6 to 24 hrs by qRT-PCR analysis; type: functional, cell-based; conditions: dose 0.25-1 µM, time 6-24 hrs; in short: as §1
TPC1 [10] = assay: Anti-proliferative activity against human TPC1 cells assessed as reduction in cell proliferation incubated for 72 hrs; type: functional, cell-based; conditions: TPC1, 72 h; in short: as §3
MCF7 [11] = assay: Anti-proliferative activity against human MCF7 cells assessed as reduction in cell proliferation incubated for 72 hrs; type: functional, cell-based; conditions: MCF7, 72 h; in short: as §3
[12] = molecular target: Mediator of RNA polymerase II transcription subunit 1 (Homo sapiens) (UniProt Q15648); assay: Inhibition of MED1 in human MDA-MB-231 cells assessed as reduction of […] binding to all active RUNX2 regulatory elements (ENH11,ENH13) at 1 uM by ChIP analysis; type: cell-based; in short: as §2

Sequence of Mediator of RNA polymerase II transcription subunit 1 (Homo sapiens) (Q15648 whole entry): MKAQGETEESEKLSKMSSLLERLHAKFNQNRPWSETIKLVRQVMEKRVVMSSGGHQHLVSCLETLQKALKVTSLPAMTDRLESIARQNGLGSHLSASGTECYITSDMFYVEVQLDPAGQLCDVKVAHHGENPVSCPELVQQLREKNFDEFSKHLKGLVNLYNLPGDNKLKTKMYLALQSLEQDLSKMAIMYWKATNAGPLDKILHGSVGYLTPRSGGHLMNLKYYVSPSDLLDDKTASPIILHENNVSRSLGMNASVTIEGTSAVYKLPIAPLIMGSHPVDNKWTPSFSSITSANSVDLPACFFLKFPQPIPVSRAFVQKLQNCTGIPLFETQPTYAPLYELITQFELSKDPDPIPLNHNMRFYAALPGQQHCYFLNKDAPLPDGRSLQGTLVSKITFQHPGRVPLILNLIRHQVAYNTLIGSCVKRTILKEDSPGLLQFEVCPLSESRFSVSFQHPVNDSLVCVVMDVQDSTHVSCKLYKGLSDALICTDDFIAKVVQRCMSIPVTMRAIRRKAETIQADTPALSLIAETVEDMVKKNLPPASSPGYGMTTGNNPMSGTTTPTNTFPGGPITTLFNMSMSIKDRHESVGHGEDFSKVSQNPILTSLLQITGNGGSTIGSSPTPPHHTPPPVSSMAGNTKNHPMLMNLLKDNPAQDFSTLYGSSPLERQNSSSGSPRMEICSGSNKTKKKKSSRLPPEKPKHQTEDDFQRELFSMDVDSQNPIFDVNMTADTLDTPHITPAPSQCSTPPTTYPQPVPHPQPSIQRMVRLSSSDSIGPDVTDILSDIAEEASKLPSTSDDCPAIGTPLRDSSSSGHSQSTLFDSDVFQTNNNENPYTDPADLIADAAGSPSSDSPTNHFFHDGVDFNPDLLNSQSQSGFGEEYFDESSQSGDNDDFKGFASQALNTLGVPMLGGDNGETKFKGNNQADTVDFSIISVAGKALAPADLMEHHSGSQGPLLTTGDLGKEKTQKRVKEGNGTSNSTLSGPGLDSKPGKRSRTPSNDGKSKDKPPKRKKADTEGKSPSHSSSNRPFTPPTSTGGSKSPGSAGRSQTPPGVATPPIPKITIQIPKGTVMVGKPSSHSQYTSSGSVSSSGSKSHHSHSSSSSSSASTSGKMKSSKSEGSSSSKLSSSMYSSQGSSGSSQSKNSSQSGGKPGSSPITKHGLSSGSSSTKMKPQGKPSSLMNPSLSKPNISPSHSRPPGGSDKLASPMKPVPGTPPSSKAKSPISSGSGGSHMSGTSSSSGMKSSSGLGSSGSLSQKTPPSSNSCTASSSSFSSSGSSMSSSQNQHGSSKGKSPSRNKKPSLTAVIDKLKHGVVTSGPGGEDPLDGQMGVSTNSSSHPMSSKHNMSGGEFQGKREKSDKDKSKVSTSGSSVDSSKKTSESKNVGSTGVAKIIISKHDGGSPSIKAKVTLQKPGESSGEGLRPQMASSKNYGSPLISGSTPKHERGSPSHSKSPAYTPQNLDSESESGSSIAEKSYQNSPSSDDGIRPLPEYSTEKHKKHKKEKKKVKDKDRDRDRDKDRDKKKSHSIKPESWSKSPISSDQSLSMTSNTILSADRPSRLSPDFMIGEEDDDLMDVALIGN

With `Cc1sc2c(c1C)C(c1ccc(Cl)cc1)=N[C@@H](CC(=O)OC(C)(C)C)c1nnc(C)n1-2` the inhibition (TPC1 [1]) was “inactive”, the inhibition (MDA-MB-231 [2]) was “inactive” and the inhibition (MCF7 [3]) was “inactive”. The inhibition [4] was “Active”, the inhibition [5] was “Active” and the IC50 (MDA-MB-231 [6]) was 507 nM. The IC50 (BCPAP [7]) was 254 nM, the inhibition [8] was “Active” and the inhibition (BCPAP [9]) was “inactive”. For the same compound, the IC50 (TPC1 [10]) was 462 nM, the IC50 (MCF7 [11]) was 12000 nM and the inhibition [12] was “Active”.
